In one test the test system is P. falciparum strain 3D7. Kind of test: P. falciparum growth inhibition assay. The test is classed as cell-based, Plasmodium falciparum. The procedure, abridged: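 3D7 parasites kept in human erythrocytes (4% hematocrit) in RPMI with 0.5% albumax and synchronized by repeated sorbitol treatment. Assay wells used complete medium, 2% hematocrit and parasitemia ≤1%. Test compound (0–100 μM final) was added to 8–10 h rings, with a DMSO solvent control. Growth ran 52 h, then SYBR green DNA fluorescence was read. Triplicate wells; experiment repeated twice.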

For a further test, the system named is 3D7 Plasmodium parasites. Kind of test: Effect on parasite morphology and development. The test is classed as cell-based, Plasmodium falciparum. Conditions: at their IC50 value concentration, ring stage (8–10 h) 3D7 parasites treated. The gist of the method: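 Sorbitol-synchronised P. falciparum 3D7 cultured in human erythrocytes (4% hematocrit) in RPMI with 0.5% albumax. Ring-stage (8–10 h) parasites treated with test compound, E-64 or solvent alone as control. Light microscopy of parasitized RBCs at several time points after treatment, following progression from ring to trophozoite to schizont to merozoites and reinvasion of fresh RBCs as new rings.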

The mark [1] stands for this setting: Plasmodium falciparum, 3D7, read-out: Inhibition of P. falciparum EC50, 3D7 culture, ring stage 8–10 h, 52 h growth, SYBR green.

Like-named read-outs stand apart in the source and are kept apart here.

Take `FC(F)(F)c1cccc(-n2cc(COc3ccnc4cc(Cl)ccc34)nn2)c1` [Compound T1, 7-Chloro-4-({1-[3-(trifluoromethyl)phenyl]-1H-1,2,3-triazol-4yl}methoxy) quinoline]: in the test on P. falciparum strain 3D7 (setting [1]), the EC50 came to 49.5 µM.

In the case of `COc1ccc(-n2cc(COc3ccnc4cc(Cl)ccc34)nn2)cc1` [Compound T8, 7-Chloro-4-{[1-(4-methoxyphenyl)-1H-1,2,3-triazol-4-yl]methoxy} quinoline], the half-maximal effective concentration (EC50) with P. falciparum strain 3D7 (setting [1]) worked out at 51.7 µM.

`Clc1ccc2c(OCc3cn(-c4ccccc4)nn3)ccnc2c1` [Compound T10, 7-Chloro-4-[(1-phenyl-1H-1,2,3-triazol-4-yl)methoxy] quinoline]: in the test on P. falciparum strain 3D7 (setting [1]), the EC50 was around 57.6 µM. On the same count and under the same terms, next, `Cc1ccccc1-n1cc(COc2ccnc3cc(Cl)ccc23)nn1` [Compound T9, 7-Chloro-4-{[1-(2-methylphenyl)-1H-1,2,3-triazol-4-yl]methoxy} quinoline]: 147 µM. On to `O=[N+]([O-])c1ccc(-n2cc(COc3ccnc4cc(Cl)ccc34)nn2)cc1` [Compound T7, 7-Chloro-4-{[1-(4-nitrophenyl)-1H-1,2,3-triazol-4-yl]methoxy} quinoline], for which, in the test with P. falciparum strain 3D7 (setting [1]), the EC50 turned out to be 49.9 µM. The New ring formation result with 3D7 Plasmodium parasites is on record as “few new rings”.

Consider `Fc1ccc(-n2cc(COc3ccnc4cc(Cl)ccc34)nn2)cc1` [Compound T6, 7-Chloro-4-{[1-(4-fluorophenyl)-1H-1,2,3-triazol-4-yl]methoxy} quinoline], for which the EC50 with P. falciparum strain 3D7 (setting [1]) is around 57.9 µM. In the case of `Fc1ccccc1-n1cc(COc2ccnc3cc(Cl)ccc23)nn1` [Compound T5, 7-Chloro-4-{[1-(2-fluorophenyl)-1H-1,2,3-triazol-4-yl]methoxy} quinoline], the 50% effective concentration (EC50) with P. falciparum strain 3D7 (setting [1]) was determined as 49.5 µM; with P. falciparum strain 3D7 (read-out: Inhibition of P. falciparum EC50, 3D7 culture, ring stage 8–10 h, 52 h growth, SYBR green), 66.6 µM.

In the case of `Fc1ccc(-n2cc(COc3ccnc4cc(Cl)ccc34)nn2)cc1F` [Compound T4, 7-Chloro-4-{[1-(3,4-difluorophenyl)-1H-1,2,3-triazol-4-yl]methoxy} quinoline], the EC50 in the test with P. falciparum strain 3D7 (setting [1]) was found to be 21.9 µM. Besides, the New ring formation result with 3D7 Plasmodium parasites is reported as “few new rings”.

A word on the EC50: it is the concentration needed to bring the measured effect to its halfway point.

These data come from PMC9076119 (RSC Advances, 2019).
